Screens from PubChem BioAssay.
MrgX1 allo act: allosterically activates human MrgX1 receptor signaling. Q96LB2. MrgX1-HEK293, Fluo-4 calcium flux, FDSS; active compounds read high. B-score at 10 µM. hit rate 0.63% among 310,000. AID 588675;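 active means plate-corrected calcium response at least 3 library SD above typical, normal starting fluorescence, not activating the receptor alone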;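 further: compound read alongside a low EC10 to EC30 dose of BAM8-22 agonist; peak minus trough fluorescence over baseline measured at the second addition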
Target sequence (Q96LB2 whole entry, looked up): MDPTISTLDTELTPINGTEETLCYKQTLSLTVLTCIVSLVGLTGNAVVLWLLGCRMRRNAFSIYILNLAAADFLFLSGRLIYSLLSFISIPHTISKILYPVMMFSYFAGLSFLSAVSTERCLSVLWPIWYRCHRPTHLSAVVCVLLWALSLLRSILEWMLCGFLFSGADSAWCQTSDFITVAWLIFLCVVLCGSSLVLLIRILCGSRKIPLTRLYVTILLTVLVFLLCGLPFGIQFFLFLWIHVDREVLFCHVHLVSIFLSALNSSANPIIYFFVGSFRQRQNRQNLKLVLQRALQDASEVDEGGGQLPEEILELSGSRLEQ
RGS4 act: RGS4 potentiation or activation. HEK293 M3R/inducible RGS4, carbachol calcium flux Fluo4; active compounds read low. B-score at 10 µM. hit rate 0.92% among 310,000;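 active means B-score of the integrated calcium signal more than 4 SD below the library mean, with starting fluorescence not abnormally high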;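 further: negative B-score means reduced calcium response which marks RGS4 activation or potentiation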
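Material: M3R-expressing HEK293 line, RGS4 induced by doxycycline | Schedule: Overnight RGS4 induction, 30 min dye load 37 °C, 20 min compound RT | Measured by: Fluo4 fluorescence kinetic imaging of calcium | Read-out: Integrated calcium ratio converted to B score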
MrgX1 antag: human MrgX1 receptor antagonism, primary screen | Q96LB2 | MRGX1-HEK293 calcium flux, Fluo-4, BAM8-22 antagonism; active compounds read low | B-score at 10 µM | hit rate 1.3% among 310,000 | AID 588676;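 active means calcium-response B-score plate-corrected more than 3 library SD below zero, starting fluorescence within 5 deviations, no agonist response on first addition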;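 further: peak minus trough fluorescence over baseline after final BAM8-22 challenge near maximal dose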
MrgX1 ag: activates human MrgX1 receptor signaling. Q96LB2. MrgX1-HEK293 cells, Fluo-4 calcium fluorescence, agonist mode; active compounds read high. B-score at 10 µM. hit rate 0.44% among 310,000. AID 588627;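 active means calcium response B-score plate-corrected fluorescence ratio at least 3 library SD, with starting fluorescence B-score inside 5 SD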
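Assay system: MrgX1-expressing HEK293 cells / Amount: fifteen thousand cells per well / Doses: test compound in the initial addition of three / Timing: cells plated overnight, dye loaded 0.5 h 37 °C, 0.5 h room temperature / Technique: kinetic calcium dye fluorescence, Fluo-4 NW / Control set: positive and negative controls per plate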
RGS4 inh: inhibitors of human RGS4 | P49798 | HEK293 M3R/RGS4 inducible, Fluo-4 calcium flux; active compounds read high; triggered by carbachol at its EC20 | B-score at 10 µM | hit rate 0.45% among 310,000;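 active means B-score, a plate-corrected calcium signal, over three deviations above library mean, with baseline fluorescence within five deviations of library mean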;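 further: RGS4 expression induced by doxycycline in cells with stable M3 receptor; B-score is computed from the integrated fluorescence ratio over baseline after carbachol; higher B-score means a larger calcium signal and so more RGS4 inhibition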
Target sequence (P49798 whole entry, looked up): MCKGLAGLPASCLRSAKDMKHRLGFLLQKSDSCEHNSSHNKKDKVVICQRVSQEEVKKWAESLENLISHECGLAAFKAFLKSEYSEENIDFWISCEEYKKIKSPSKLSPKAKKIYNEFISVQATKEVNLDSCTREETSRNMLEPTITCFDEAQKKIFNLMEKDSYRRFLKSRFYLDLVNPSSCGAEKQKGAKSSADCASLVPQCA
RGS4 act valid: confirmation of RGS4 activators; shares compounds with RGS4 act; HEK293 M3R/RGS4 inducible, carbachol calcium flux Fluo4; inhibition, % at 10 µM; hit rate 89% among 1,100; AID 602282;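 active means inhibition above 3 SD of the buffer control wells, cut at about 41% in these data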;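 further: signal is the integrated peak-minus-minimum Fluo4 fluorescence over baseline ratio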
M3R Ca counter: counter-screen for RGS4 activators: effect in non-induced cells | inhibition, % at 10 µM | hit rate 82% among 1,100 | AID 602283 | shares compounds with RGS4 act | HEK293 M3R non-induced RGS4, Fluo4 calcium flux; after carbachol challenge at its EC90;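 active means inhibition exceeding 3 SD of buffer-only control wells, cut at about 26% in these data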;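 further: percent drop in integrated peak-minus-baseline over baseline Fluo4 ratio after carbachol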
Large screens that a line does not name were inactive (follow-up assays come after a bar, where shown). Hits are enriched below; roughly 3.5% of the tested compounds scored in any of these assays.

CCOC(=O)c1cc2cc(OCc3ccccc3)ccc2nc1C	RGS4 act -11 | RGS4 act valid 78 | M3R Ca counter 76
CC(C)(C)C1CCc2c(sc(NC(=O)C3CC=CCC3C(=O)O)c2C#N)C1 (centres undefined)	none
OCC1(Cc2ccccc2Cl)CCN(C/C=C/c2ccccc2)CC1	RGS4 act -9.2 | RGS4 act valid 94 | M3R Ca counter 83
CCOc1ccc(C(=O)n2cc(C(=O)OC)c3ccccc32)cc1	RGS4 act -8.6 | RGS4 act valid 69 | M3R Ca counter 84
COc1ccc(NS(=O)(=O)c2cccc(NC(=O)NC3CCCCC3)c2)cc1	none
COc1cccc(CN2CCCC(C(=O)Nc3ccc(-c4cscn4)cc3)C2)c1 (centres undefined)	RGS4 act -9.93 | RGS4 act valid 91.5 | M3R Ca counter 62.3
NC(=O)CCN1CCN(Cc2nc(C(c3ccccc3)c3ccccc3)no2)CC1	RGS4 act -8.7 | RGS4 act valid 92 | M3R Ca counter 58
O=C(CCc1ccc(S(=O)(=O)N2CCOCC2)cc1)N1CCN(Cc2ccc3c(c2)OCO3)CC1	none
Cc1nc2nc(-c3ccco3)[nH]n2c(=O)c1Cc1ccccc1	none
O=c1c2ccccc2nc2c3ccccc3c3nncn3n12	none (no result: MrgX1 allo act, MrgX1 antag, MrgX1 ag)
CC1CCCN(CC(=O)Nc2ccc(S(=O)(=O)N3CCCC3)cc2)C1 (centres undefined)	RGS4 act -9.2 | RGS4 act valid 85 | M3R Ca counter 41
S=C(NCC1CCCCC1)Nc1ccc(Oc2ccccc2)cc1	RGS4 act -7.6 | RGS4 act valid 93 | M3R Ca counter 60
O=C(CN1CCCC1)N1CCCc2ccccc21	none
CCc1nc(SCc2ccc(OC)cc2)n[nH]1	none
CCCCOC(=O)Nc1ccc(N(C)C)cc1	none
CCOC(=O)COn1c(SCC(=O)OCC)nc2ccccc2c1=O	none
Cc1cc(/C=C2\SC(=S)NC2=O)c(C)n1-c1ccccc1	none
CS(=O)Cc1cc(Sc2ccccc2)nc(-c2ccncc2)n1 (centres undefined)	none
O=C(CN1CCCC1)N1c2ccccc2C=Cc2ccccc21	RGS4 act -10 | RGS4 act valid 82 | M3R Ca counter 41
Cc1cc(C)c(S(=O)(=O)n2ccc3ccccc32)c(C)c1	RGS4 act -9.5 | RGS4 act valid 76 | M3R Ca counter 29
COc1ccc(C2NC(=O)NC(O)(C(F)(F)F)C2C(=O)c2ccc(F)cc2)cc1 (centres undefined)	RGS4 act -8.78 | RGS4 act valid 92.0 | M3R Ca counter 83.3
CCCCCCOc1ccc(N2C(=O)CC(NCCc3ccc(S(N)(=O)=O)cc3)C2=O)cc1 (centres undefined)	none
CC(C)NC(=O)CN1CCN(Cc2nc(C(c3ccccc3)c3ccccc3)no2)CC1	RGS4 act -7.6 | RGS4 act valid 92 | M3R Ca counter 58
Cc1nc(CN2CCN(Cc3nc(C(c4ccccc4)c4ccccc4)no3)CC2)cs1	RGS4 act -13 | RGS4 act valid 92 | M3R Ca counter 79
C[C@@H](NC(=O)/C(C#N)=C/c1ccc(O)c(O)c1)c1ccccc1	none (no result: RGS4 act, RGS4 inh)
CC(O)CN(C)CC/C=C1/c2ccccc2CSc2ccccc21 (centres undefined)	RGS4 act -7.9 | RGS4 act valid 73 | M3R Ca counter 84
Cc1ccc(C(C)C)c(OCCCNCc2cccnc2)c1	RGS4 act -8.7 | RGS4 act valid 92 | M3R Ca counter 60
O=S(=O)(Nc1nc2ccccc2[nH]1)c1ccccc1	RGS4 act -8.2 | RGS4 act valid 91 | M3R Ca counter 39
Cc1ccccc1C(=NCCCN(C)C)c1ccccc1C	RGS4 act -9.35 | RGS4 act valid 87.5 | M3R Ca counter 55.8
Cn1c(=O)n(CCOc2ccccc2Cl)c2ccccc21	RGS4 act -7.82 | RGS4 act valid 88.0 | M3R Ca counter 39.8
CCN(CC)C(=O)C1CC(=O)OC12CCCCC2 (centres undefined)	none
CCn1cnc2cc(NCc3ccc(OC)cc3)ccc21	none
C=CCc1cc2c(oc(=O)c3ccccc32)c(C)c1O	RGS4 act -9 | RGS4 act valid 49 | M3R Ca counter 84
COc1ccc(C(=O)OCCN2C(=O)c3ccccc3C2=O)cc1	RGS4 act -8.7 | RGS4 act valid 40 | M3R Ca counter 84
Cc1cc(NC(=O)c2ccc3c(c2)OCCO3)ccc1NC(=O)c1cc2ccccc2o1	RGS4 act -8.7 | RGS4 act valid 78 | M3R Ca counter inactive
O=C(Nc1ccccc1F)Nc1cc(S(=O)(=O)N2CCOCC2)ccc1N1CCCC1	none
Cc1ccc(S(=O)(=O)c2ccc(Oc3cccc(C)c3)cc2)cc1	RGS4 act -8.1 | RGS4 act valid 68 | M3R Ca counter 30
CNCCCCOc1ccccc1-c1ccccc1	RGS4 act -8.8 | RGS4 act valid 85 | M3R Ca counter 84
COc1ccc2nc(C)cc(SCC(=O)N/N=C/c3ccc(O)c(O)c3)c2c1	RGS4 act -13 | RGS4 act valid inactive | M3R Ca counter inactive
CC1(C(O)(C#CC[N+]2(C)CCCCC2)c2ccccc2)CCCC1 (centres undefined)	RGS4 act -15.5 | RGS4 act valid 91.5 | M3R Ca counter 94.8
COc1ccc(C(=O)C2CCCN(C3Cc4ccccc4C3)C2)cc1OC (centres undefined)	RGS4 act -8.6 | RGS4 act valid 86 | M3R Ca counter 46
COc1ccc(-c2nnc(SCc3ncc(-c4ccccc4)o3)o2)cc1	none
CC1CCCN1CC#CC(O)(c1ccccc1)c1ccccc1 (centres undefined)	RGS4 act -7.9 | RGS4 act valid 90 | M3R Ca counter 92
COc1cccc(NC(=S)N2CCCC2)c1	none
COc1ccc(CSCCNC(=S)Nc2ccccc2)cc1Cl	none
Cc1c(Br)c([N+](=O)[O-])nn1CC(=O)N1CCc2ccccc2C1	none
Cn1c(SCCOc2ccccc2F)nc2ccccc2c1=O	RGS4 act -7.8 | RGS4 act valid 92 | M3R Ca counter 81
c1ccc(-c2nnc(SCCC3OCCCO3)o2)cc1	none
Cc1nn(-c2ccccc2)c(Cl)c1C(=O)OCC(=O)NCCc1ccccc1	RGS4 act -7.96 | RGS4 act valid 44.5 | M3R Ca counter inactive
Cn1c(=O)n(C)c2cc(NC(=O)COc3ccc(F)cc3F)ccc21	none
CSc1ccc(CN2CCC(Oc3ccc(C(=O)N4CCCC4)cc3)CC2)cc1	RGS4 act -8.5 | RGS4 act valid 87 | M3R Ca counter 39
COC(=O)c1sc(-c2ccc(Cl)cc2)cc1N	RGS4 act -7.7 | RGS4 act valid inactive | M3R Ca counter inactive
